In ChEMBL document CHEMBL2040734, “Benzothiazoles: search for anticancer agents” (2012):

What was measured:
Type in all cases: functional
KM12 = experiment: Cytotoxicity against human KM12 cells assessed as cell growth at 0.1 uM after 48 hrs by sulforhodamine B assay; conditions: KM12, 48 h, read-out: Activity
UACC-257 = experiment: Cytotoxicity against human UACC257 cells assessed as cell growth at 0.1 uM after 48 hrs by sulforhodamine B assay; conditions: UACC-257, 48 h, read-out: Activity
NCI-H460 = experiment: Cytotoxicity against human NCI-H460 cells assessed as cell growth at 100 uM after 48 hrs by sulforhodamine B assay; conditions: NCI-H460, 48 h, read-out: Activity
HCT-116 = experiment: Cytotoxicity against human HCT116 cells assessed as cell growth at 100 uM after 48 hrs by sulforhodamine B assay; conditions: HCT-116, 48 h, read-out: Activity
Outline: (§1)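 Five-dose NCI panel run at 0.01, 0.1, 1, 10 and 100 µM. Cells were in RPMI 1640 with 5% FBS and 2 mM L-glutamine, seeded at 5000–40,000 cells/well and pre-incubated 24 h. Drug was diluted from a DMSO stock into medium with 50 µg/ml gentamicin. Exposure was 48 h at 37 °C, 5% CO2. Cells were fixed with cold TCA and stained with 0.4% SRB, read at 515 nm. Percent growth came from time-zero, control and test absorbances.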

HT-29 = experiment: Cytotoxicity against human HT-29 cells assessed as cell growth at 100 uM after 48 hrs by sulforhodamine B assay; conditions: HT-29, 48 h, read-out: Activity; outline: as §1
MOLT-4 = experiment: Cytotoxicity against human MOLT4 cells assessed as cell growth at 1 uM after 48 hrs by sulforhodamine B assay; conditions: MOLT-4, 48 h, read-out: Activity
NCI-H23 [1] = experiment: Cytotoxicity against human NCI-H23 cells assessed as cell growth at 1 uM after 48 hrs by sulforhodamine B assay; conditions: NCI-H23, 48 h, read-out: Activity
786-0 = experiment: Cytotoxicity against human 786-0 cells assessed as cell growth at 1 uM after 48 hrs by sulforhodamine B assay; conditions: 786-0, 48 h, read-out: Activity
Outline: (§2)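 NCI-60 five-dose screen. Cells were grown in RPMI 1640 with 5% FBS and 2 mM L-glutamine and preincubated 24 h. Compound (DMSO stock) was tested at 0.01, 0.1, 1, 10 and 100 µM for 48 h at 37 °C. Cells were fixed in situ with cold TCA (final 10%) and stained with 0.4% SRB. A515 was read, and percent growth was calculated against time-zero and control plates.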

EKVX [2] = experiment: Cytotoxicity against human EKVX cells assessed as cell growth at 10 uM after 48 hrs by sulforhodamine B assay; conditions: read-out: Activity; outline: as §1
NCI-H23 [3] = experiment: Cytotoxicity against human NCI-H23 cells assessed as cell growth at 10 uM after 48 hrs by sulforhodamine B assay; conditions: NCI-H23, 48 h, read-out: Activity
HCC 2998 [4] = experiment: Cytotoxicity against human HCC2998 cells assessed as cell growth at 10 uM after 48 hrs by sulforhodamine B assay; conditions: HCC 2998, 48 h, read-out: Activity; outline: as §1
SW-620 [5] = experiment: Cytotoxicity against human SW620 cells assessed as cell growth at 10 uM after 48 hrs by sulforhodamine B assay; conditions: SW-620, 48 h, read-out: Activity
SNB-19 [6] = experiment: Cytotoxicity against human SNB19 cells assessed as cell growth at 10 uM after 48 hrs by sulforhodamine B assay; conditions: SNB-19, 48 h, read-out: Activity
SK-MEL-2 [7] = experiment: Cytotoxicity against human SK-MEL-2 cells assessed as cell growth at 10 uM after 48 hrs by sulforhodamine B assay; conditions: SK-MEL-2, 48 h, read-out: Activity
BT-549 [8] = experiment: Cytotoxicity against human BT549 cells assessed as cell growth at 10 uM after 48 hrs by sulforhodamine B assay; conditions: BT-549, 48 h, read-out: Activity; outline: as §2
SF-295 = experiment: Cytotoxicity against human SF295 cells assessed as cell growth at 10 '-5 M after 48 hrs by sulforhodamine B assay; conditions: SF-295, 48 h, read-out: Activity
SK-MEL-2 [9] = experiment: Cytotoxicity against human SK-MEL-2 cells assessed as cell growth at 10 '-5 M after 48 hrs by sulforhodamine B assay; conditions: SK-MEL-2, 48 h, read-out: Activity
A549 = experiment: Growth inhibition of human A549 cells after 48 hrs by sulforhodamine B assay; conditions: A549, 48 h
Outline: (§3)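 Cells were in RPMI 1640 with 5% FBS and pre-incubated 24 h. Read-out was TCA fixation, SRB staining and absorbance at 515 nm. GI50 was the concentration where [(Ti−Tz)/(C−Tz)]×100 = 50, taken from log concentration vs % growth curves. It is given as ">" the top concentration when not reached.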

EKVX [10] = experiment: Growth inhibition of human EKVX cells after 48 hrs by sulforhodamine B assay
Outline: (§4)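 Adherent NCI-60 lines were grown in RPMI 1640 with 5% FBS and 2 mM L-glutamine, plated at 5000–40,000 cells/well and preincubated 24 h. They were then exposed to five concentrations (0.01–100 µM, from a DMSO stock) for 48 h at 37 °C, 5% CO2. Cells were fixed with cold TCA (10% final, 60 min, 4 °C) and stained with 0.4% SRB. Dye was solubilized in 10 mM Tris base and A515 read. GI50 was derived from time-zero, control and treated absorbances.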

SW-620 [11] = experiment: Growth inhibition of human SW620 cells after 48 hrs by sulforhodamine B assay; conditions: SW-620, 48 h; for CC50: read-out: LC50 (the source's name); outline: as §4
U-251 = experiment: Growth inhibition of human U251 cells after 48 hrs by sulforhodamine B assay; conditions: U-251, 48 h; outline: as §4
NCI/ADR-RES = experiment: Growth inhibition of human NCI/ADR-RES cells after 48 hrs by sulforhodamine B assay; outline: as §4
BT-549 [12] = experiment: Growth inhibition of human BT549 cells after 48 hrs by sulforhodamine B assay; conditions: BT-549, 48 h; outline: as §3
NCI-H23 [13] = experiment: Cytotoxicity against human NCI-H23 cells assessed as cell growth at 0.01 uM after 48 hrs by sulforhodamine B assay; conditions: NCI-H23, 48 h, read-out: Activity
COLO 205 = experiment: Cytotoxicity against human COLO205 cells assessed as cell growth at 0.01 uM after 48 hrs by sulforhodamine B assay; conditions: COLO 205, 48 h, read-out: Activity; outline: as §2
HCC 2998 [14] = experiment: Cytotoxicity against human HCC2998 cells assessed as cell growth at 0.01 uM after 48 hrs by sulforhodamine B assay; conditions: HCC 2998, 48 h, read-out: Activity; outline: as §1
SNB-19 [15] = experiment: Cytotoxicity against human SNB19 cells assessed as cell growth at 0.01 uM after 48 hrs by sulforhodamine B assay; conditions: SNB-19, 48 h, read-out: Activity
Malme-3M = experiment: Cytotoxicity against human MALME-3M cells assessed as cell growth at 0.01 uM after 48 hrs by sulforhodamine B assay; conditions: read-out: Activity
MDA-MB-435 = experiment: Cytotoxicity against human MDA-MB-435 cells assessed as cell growth at 0.01 uM after 48 hrs by sulforhodamine B assay; conditions: MDA-MB-435, 48 h, read-out: Activity

Cc1ccc2nc(Nc3c(C)cccc3C)sc2c1
growth at 0.1 µM (KM12): 103% | growth at 0.1 µM (UACC-257): 99% | growth at 100 µM (NCI-H460): 51% | growth at 100 µM (HCT-116): 49% | growth at 100 µM (HT-29): 39% | growth at 1 µM (MOLT-4): 76% | growth at 1 µM (NCI-H23 [1]): 79% | growth at 1 µM (786-0): 81% | growth at 10 µM (EKVX [2]): 39% | growth at 10 µM (NCI-H23 [3]): 58% | growth at 10 µM (HCC 2998 [4]): 53% | growth at 10 µM (SW-620 [5]): 22% | growth at 10 µM (SNB-19 [6]): 47% | growth at 10 µM (SK-MEL-2 [7]): 48% | growth at 10 µM (BT-549 [8]): 46% | growth at 10 µM (SF-295): 18.9% | growth at 10 µM (SK-MEL-2 [9]): 34.6% | LC50 (concentration killing 50% of cells) (A549): > 100 µM | TGI (A549): > 100 µM | LC50 (EKVX [10]): > 100 µM | TGI (EKVX [10]): > 100 µM | GI50 (SW-620 [11]): 0.949 µM | TGI (SW-620 [11]): > 100 µM | CC50 (SW-620 [11]): > 100 µM | GI50 (U-251): 25.4 µM | LC50 (U-251): > 100 µM | TGI (U-251): > 100 µM | GI50 (NCI/ADR-RES): 0.639 µM | LC50 (lethal concentration, 50% net cell kill) (NCI/ADR-RES): > 100 µM | TGI (NCI/ADR-RES): > 100 µM | TGI (BT-549 [12]): > 100 µM | CC50 (BT-549 [12]; read-out: LC50 (the source's name)): > 100 µM | growth at 0.01 µM (NCI-H23 [13]): 94% | growth at 0.01 µM (COLO 205): 107% | growth at 0.01 µM (HCC 2998 [14]): 97% | growth at 0.01 µM (SNB-19 [15]): 94% | growth at 0.01 µM (Malme-3M): 102% | growth at 0.01 µM (MDA-MB-435): 95%

Clc1cccc(Cl)c1Nc1nc2cccc(Cl)c2s1
growth at 0.1 µM (KM12): 101% | growth at 0.1 µM (UACC-257): 101% | growth at 100 µM (NCI-H460): -39% | growth at 100 µM (HCT-116): -73% | growth at 100 µM (HT-29): -56% | growth at 1 µM (MOLT-4): 52% | growth at 1 µM (NCI-H23 [1]): 59% | growth at 1 µM (786-0): 52% | growth at 10 µM (EKVX [2]): -89% | growth at 10 µM (NCI-H23 [3]): -71% | growth at 10 µM (HCC 2998 [4]): -88% | growth at 10 µM (SW-620 [5]): -86% | growth at 10 µM (SNB-19 [6]): -74% | growth at 10 µM (SK-MEL-2 [7]): -64% | growth at 10 µM (BT-549 [8]): -86% | growth at 10 µM (SF-295): -45.1% | growth at 10 µM (SK-MEL-2 [9]): -52.7% | GI50 (A549): 1.11 µM | LC50 (concentration killing 50% of cells) (A549): 7.47 µM | TGI (A549): 2.87 µM | GI50 (EKVX [10]): 0.299 µM | LC50 (EKVX [10]): 4.26 µM | TGI (EKVX [10]): 1.4 µM | GI50 (SW-620 [11]): 1.32 µM | TGI (SW-620 [11]): 2.78 µM | CC50 (SW-620 [11]): 5.86 µM | GI50 (U-251): 1.31 µM | TGI (U-251): 2.79 µM | GI50 (NCI/ADR-RES): 0.531 µM | LC50 (lethal concentration, 50% net cell kill) (NCI/ADR-RES): 6.23 µM | TGI (NCI/ADR-RES): 2.15 µM | GI50 (BT-549 [12]): 1.5 µM | TGI (BT-549 [12]): 3.01 µM | growth at 0.01 µM (NCI-H23 [13]): 95% | growth at 0.01 µM (COLO 205): 105% | growth at 0.01 µM (HCC 2998 [14]): 92% | growth at 0.01 µM (SNB-19 [15]): 91% | growth at 0.01 µM (Malme-3M): 101% | growth at 0.01 µM (MDA-MB-435): 96%
